The test system of test [1] is Mus musculus. Nature of the test: Analgesic activity in C57Bl/6 mouse assessed as inhibition of Bv8-induced decrease in latencies to paw withdrawal administered as intraplantar route at 48 degC after 15 to 180 mins. In kind it is functional, organism-based. Summed up:
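Male C57Bl/6 mice (25–30 g), trained the preceding week. Antagonist in saline, 20 µl intraplantar, 5 min before Bv8 (63 fmol i.pl. in saline). Paw withdrawal latency from 48 °C water measured in triplicate at 15–180 min; %ΔNT = 100×(NTts−NTB)/NTB. Separate group of 5 mice per dose; EC50 with 95% confidence intervals from dose–response curves.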

In test [2] the test system is Mus musculus. Briefly: Analgesic activity in C57Bl/6 mouse assessed as changes in basal thermal sensitivity up to 120 pmol administered as intraplantar route at 48 degC after 15 to 180 mins. Format: functional, organism-based. The procedure, abridged:
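Male C57Bl/6 mice (25–30 g), trained in paw-immersion test the preceding week. Compound in saline, 20 µl intraplantar, up to 120 pmol. Hind paw dipped in 48 °C water; withdrawal latency measured three times at 15–180 min post-dose versus baseline (mean of last three pre-dose readings). Result as % change from baseline; 5 mice per dose.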

The source made the active and inactive calls. No cut-off for these calls is given here.

As for `COc1ccc(Cn2c(=O)nc(NCCNC(=N)N)n(Cc3ccc(Cl)cc3)c2=O)cc1`, the EC50 in test [1] was 4.4 pmol. Further, in test [2], the result was inactive.
The like results for `COc1ccc(Cn2c(NCCNC(=N)N)nc(=O)n(Cc3ccc(F)cc3)c2=O)cc1` were, in that order, 0.31 pmol and “inactive”.
On to `COc1ccc(Cn2c(NCCNC(=N)N)nc(=O)n(Cc3ccc(C(F)(F)F)cc3)c2=O)cc1`, for which the EC50 in test [1] was found to be 51 pmol. Further, the outcome in test [2] was inactive.
`COc1ccc(Cn2c(NCCNC(=N)N)nc(=O)n(Cc3ccc(I)cc3)c2=O)cc1`: in test [1], the EC50 came out at 51 pmol. For the same compound, the result in test [2] was inactive.
For `COc1ccc(Cn2c(=O)nc(NCCNC(=N)N)n(Cc3ccc(Cl)c(Cl)c3)c2=O)cc1` the same measures were 4.5 pmol and “inactive”.
For `COc1ccc(Cn2c(NCCNC(=N)N)nc(=O)n(Cc3ccc(Cl)cc3)c2=O)cc1`, the EC50 in test [1] came to 4 pmol. For the same compound, in test [2], the result was inactive.
The like results for `COc1ccc(Cn2c(NCCNC(=N)N)nc(=O)n(Cc3ccc4c(c3)OCO4)c2=O)cc1` were, in that order, 39 pmol and “inactive”.
The like results for `Cc1ccc(Cn2c(=O)nc(NCCNC(=N)N)n(Cc3ccc(Cl)c(Cl)c3)c2=O)cc1` were, in that order, 5.1 pmol and “inactive”.
The like results for `COc1ccc(Cn2c(=O)nc(NCCNC(=N)N)n(Cc3ccc(Br)cc3)c2=O)cc1` were, in that order, 4.3 pmol and “inactive”.
Consider `COc1ccc(Cn2c(=O)nc(NCCNC(=N)N)n(Cc3ccccc3)c2=O)cc1`, for which the EC50 in test [1] is recorded as 63 pmol. Besides, the result in test [2] was inactive.
On to `COc1ccc(Cn2c(=O)nc(NCCNC(=N)N)n(Cc3ccc(I)cc3)c2=O)cc1`, for which, in test [1], the EC50 stood at 39 pmol. Further, the result in test [2] was inactive.
`CCc1ccc(Cn2c(=O)nc(NCCNC(=N)N)n(Cc3ccc(OC)cc3)c2=O)cc1`: the EC50 in test [1] was determined as 5.8 pmol. Also, the outcome in test [2] was inactive.
For `COc1ccc(Cn2c(NCCNC(=N)N)nc(=O)n(Cc3ccc(C)cc3)c2=O)cc1` the same measures were 4.4 pmol and “inactive”.
For `COc1ccc(Cn2c(NCCNC(=N)N)nc(=O)n(Cc3ccc([N+](=O)[O-])cc3)c2=O)cc1` the same measures were 48 pmol and “inactive”.
With `COc1ccc(Cn2c(NCCNC(=N)N)nc(=O)n(Cc3ccc(OC)cc3)c2=O)cc1`, the result in test [2] was inactive.
With `Cc1ccc(Cn2c(NCCNC(=N)N)nc(=O)n(Cc3ccc(C(F)(F)F)cc3)c2=O)cc1`, in test [1], the EC50 was 0.033 pmol. In addition, the outcome in test [2] was inactive.
The like results for `COc1ccc(Cn2c(=O)nc(NCCNC(=N)N)n(Cc3ccc(C)cc3)c2=O)cc1` were, in that order, 4.5 pmol and “inactive”.
The like results for `COc1ccc(Cn2c(=O)nc(NCCNC(=N)N)n(Cc3ccc(C(F)(F)F)cc3)c2=O)cc1` were, in that order, 48 pmol and “inactive”.
For `COc1ccc(Cn2c(NCCNC(=N)N)nc(=O)n(Cc3ccc(Br)cc3)c2=O)cc1` the same measures were 0.36 pmol and “inactive”.
On to `COc1ccc(Cn2c(=O)nc(NCCNC(=N)N)n(Cc3ccc(F)cc3)c2=O)cc1`, for which, in test [1], the EC50 is recorded as 36 pmol. Besides, in test [2], the outcome was inactive.

Source of the values: ChEMBL document CHEMBL3259533, “A new convenient synthetic method and preliminary pharmacological characterization of triazinediones as prokineticin receptor antagonists” (Eur J Med Chem, 2014).
